Compound activity deposited in PubChem by Johns Hopkins Ion Channel Center.
Hits are enriched below; roughly 3.5% of the tested compounds scored in any of these assays.
RGS4 block = RGS4 inhibitors, primary screen, cell-based, HEK293 M3R inducible RGS4, calcium flux; Regulator of G-protein signaling 4 (Homo sapiens), P49798; Fluo-4 calcium flux; active compounds read high; triggered by carbachol at its EC20; B-score at 10 µM; actives 0.45% (n = 310,000); AID 463165, 2010;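 active = B-score, a plate-corrected calcium signal, over three deviations above library mean, with baseline fluorescence within five deviations of library mean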;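 note: RGS4 expression induced by doxycycline in cells with stable M3 receptor; B-score is computed from the integrated fluorescence ratio over baseline after carbachol; higher B-score means a larger calcium signal and so more RGS4 inhibition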
MrgX1 agonist = agonists of human MrgX1 receptor, primary screen, HEK293 cells, Fluo-4 calcium flux | Fluo-4 calcium fluorescence, agonist mode; active compounds read high | actives 0.44% (n = 310,000) | B-score at 10 µM;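 active = calcium response B-score plate-corrected fluorescence ratio at least 3 library SD, with starting fluorescence B-score inside 5 SD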
Target sequence (Q96LB2 whole entry, looked up): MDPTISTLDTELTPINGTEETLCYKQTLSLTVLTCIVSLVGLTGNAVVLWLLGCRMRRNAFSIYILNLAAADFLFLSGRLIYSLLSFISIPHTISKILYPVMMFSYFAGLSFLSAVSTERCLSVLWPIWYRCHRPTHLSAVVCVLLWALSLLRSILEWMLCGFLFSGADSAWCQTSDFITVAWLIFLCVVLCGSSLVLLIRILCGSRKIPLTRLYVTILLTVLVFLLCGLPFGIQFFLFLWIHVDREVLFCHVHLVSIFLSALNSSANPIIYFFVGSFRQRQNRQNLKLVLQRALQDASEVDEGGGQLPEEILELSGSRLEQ
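Material: HEK293 cells stably expressing human MrgX1 receptor | Quantity: 15,000 cells per well | Times: Cells plated overnight, dye loaded 0.5 h 37 °C, 0.5 h room temperature | Measured by: Kinetic Fluo-4 NW fluorescence of intracellular calcium | Control set: Positive and negative controls per plate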
MrgX1 antag = antagonists of human MrgX1 receptor, primary screen, HEK293 cells, Fluo-4 calcium flux; BAM8-22 antagonism; active compounds read low; actives 1.3% (n = 310,000); B-score at 10 µM; AID 588676, 2011;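 active = calcium-response B-score plate-corrected more than 3 library SD below zero, starting fluorescence within 5 deviations, no agonist response on first addition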;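 note: peak minus trough fluorescence over baseline after final BAM8-22 challenge near maximal dose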
RGS4 pot = RGS4 potentiators or activators, primary screen, cell-based, HEK293 M3R inducible RGS4, calcium flux; actives 0.92% (n = 310,000); B-score at 10 µM; carbachol calcium flux Fluo4; active compounds read low;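 active = B-score of the integrated calcium signal more than 4 SD below the library mean, with starting fluorescence not abnormally high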;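 note: negative B-score means reduced calcium response which marks RGS4 activation or potentiation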
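test system = M3R-expressing HEK293 line, RGS4 induced by doxycycline | probe or stimulus = carbachol at ECmax as muscarinic agonist stimulus | timing = dye loading 30 min 37 °C, buffer rest 30 min RT | signal = calcium dye Fluo4 fluorescence | evaluation = B score from integrated fluorescence ratio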
MrgX1 allo act = positive allosteric modulators of MrgX1, primary screen, HEK293 cells, Fluo-4 calcium flux | Mas-related G-protein coupled receptor member X1 (Homo sapiens), Q96LB2 | FDSS; active compounds read high | B-score at 10 µM | actives 0.63% (n = 310,000) | AID 588675, 2011;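 active = plate-corrected calcium response at least 3 library SD above typical, normal starting fluorescence, not activating the receptor alone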;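 note: compound read alongside a low EC10 to EC30 dose of BAM8-22 agonist; peak minus trough fluorescence over baseline measured at the second addition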
Each line names hits and unclear results; the compound was inactive in the other large screens.

O=C(CCC(=O)N(CC(=O)NC1CCCC1)c1ccc(F)cc1)Nc1nccs1	none
CC[N+]1=C(C)C(C)(C)c2cc(C)ccc21	MrgX1 antag -4.8
CC(=O)Nc1ccc(/C=N/N2C(=O)NC(C)(c3ccc(OC(F)F)cc3)C2=O)cc1 (configuration not stated)	MrgX1 agonist 31, RGS4 pot -7
Cc1cccc([N+](=O)[O-])c1NC(=O)CN(Cc1ccccc1)Cc1ccccc1	RGS4 pot -8.6
Cc1ccc(C(=O)Sc2cccccc2=O)cc1	MrgX1 agonist 49
CCCCC[n+]1cccc2c3ccccc3ccc21	none
CCOc1ccc(NC(=O)CN(c2ccc([N+](=O)[O-])cc2)S(=O)(=O)c2ccccc2)cc1	MrgX1 antag -5.36
CCC1(O)CC(C(=O)OC)=NN1C(=O)c1ccccc1 (configuration not stated)	none
O=C(CC1Sc2ccccc2NC1=O)Nc1ccccc1[N+](=O)[O-] (configuration not stated)	MrgX1 antag -6.72
O=C(CCc1c[nH]c2ccccc12)OCC(=O)N1CCN(S(=O)(=O)c2ccccc2)CC1	none
COCC(C)NC(=O)CSc1nc2ccccc2n1CCc1ccccc1 (configuration not stated)	MrgX1 agonist 28
CC1=NN(c2ccc(C)cc2)C(=O)/C1=C\c1ccc(Br)s1	MrgX1 antag -6.48
Cc1nn(-c2ccc(F)cc2)c(Cl)c1/C=C/C(=O)N1CCNC(=O)C1	none
O=C(O)COc1cccc(/C=C2/SC(=S)N(Cc3ccccc3)C2=O)c1	RGS4 block 5.7
Cc1cc(-n2cccn2)ccc1CN1CCN(CC(C)C)C(CCO)C1 (configuration not stated)	RGS4 pot -7.3
COc1ccccc1N1CCN(C(=O)c2sc3nc(C)nc(N4CCN(c5ccccn5)CC4)c3c2C)CC1	RGS4 pot -8.2
Cc1cccc(-n2ncc3c(NCc4ccc5c(c4)OCO5)ncnc32)c1	none
CCC1C(c2ccccc2)N(C)C(c2ccccc2)CC1(O)c1ccccc1 (configuration not stated)	RGS4 pot -7.7
O=C(O)c1ccc(CSc2nc(-c3ccc(Cl)cc3)cc(C(F)(F)F)n2)cc1	RGS4 pot -7.5
CN(CCOc1ccc(Cl)cc1)C(=O)c1cc([N+](=O)[O-])ccc1N1CCOCC1	none
Cc1ccc(-n2ncc3c(N4CCCC4)ncnc32)c(C)c1	none
CCOC(=O)C1=C(CS(=O)(=O)c2ccccc2)NC(=O)NC1c1ccc(OC)c(OC)c1 (configuration not stated)	none
C=CCN1C(=O)C(CC(=O)Nc2ccc(OCCC)cc2)N(CCCN2CCN(Cc3ccccc3)CC2)C1=S (configuration not stated)	MrgX1 allo act 9.4
CC(=O)Nc1cccc(NC(=O)C(=O)NCC(c2ccco2)N2CCc3ccccc3C2)c1 (configuration not stated)	none
CCCOC(=O)c1ccc(Oc2cn[nH]c2-c2ccc(OC)cc2O)cc1	RGS4 pot -7.53
COc1ccc(/C=C/C(=O)CC(O)(c2ccccc2)C(F)(F)F)cc1 (configuration not stated)	none
O=C(c1ccco1)N(CCC(c1ccccc1)c1ccco1)Cc1ccco1 (configuration not stated)	MrgX1 antag -6.38
O=C(c1ccc(Cn2cnnn2)cc1)N1CCCC(Nc2ccc(F)c(F)c2)C1 (configuration not stated)	none
